The values that follow come from PMC9095748 (The Journal of Biological Chemistry, 2022).

≈ marks a conversion by molar mass, not a printed value. Where “and” joins values, the source holds several entries; their conditions need not be identical. Equal values may be shown once.

Data set [1] concerns the target T1, hGLP1R (Homo sapiens, UniProt P43220). The data set is described as follows: GLP1R internalization in hGLP1R-GFP transfected HepG2 cells. It counts as cell-based. To be noted: for GLP1R internalization: 50 μM, 1 h, hGLP1R-GFP transfected HepG2 cells. The method in brief: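 HepG2 cells lipofected with hGLP1R-spark-GFP, then treated 1 h with test compound (50 µM), Ex-4 (20 nM, positive control) or DMSO. For antagonism, Ex-9 (300 nM) added 15 min before. Washed in PBS and formalin-fixed. Surface labelled with sulfo-NHS-biotin (1 mg/ml, 30 min, 4 °C), washed in 100 mM glycine, PFA-fixed, blocked in 1% BSA and stained with Texas-Red-avidin (5 µg/ml, 30 min). Internalization read by confocal microscopy.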

The nature of data set [2]: Tissue distribution after oral administration in mice. The format is in vivo, BALB/c mice. The conditions noted are these: 2 h after oral administration. The procedure, abridged:
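Male BALB/c mice dosed orally at 25 mg/kg. Organs (pancreas, heart, brain, lung, spleen, kidney, liver) collected 2 h after dosing and homogenized. Extracted with acetonitrile:methanol (1:1) and run on reverse-phase C18 HPLC with 0.1% TFA water/acetonitrile (40:60) and fluorescence detection (ex 350 nm, em 497 nm). Quantified against a standard curve.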

The nature of data set [3]: Solubility in DMSO. It counts as physicochemical.
In data set [4] the test system is INS-1 cells. The data set is described as follows: Insulin secretion assay in INS-1 cells. The conditions noted are these: high glucose 16.7 mM, 1.5 h. It counts as cell-based, rat. The method in brief:
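INS-1 cells seeded, then held 16 h in 5 mM glucose medium and 1.5 h in 2.5 mM glucose. Treated 1.5 h with test compound or DMSO vehicle at 16.7 mM glucose. Supernatant insulin measured by rat insulin ELISA and normalized to total protein. n = 3/group.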

A short description of data set [5]: Pharmacokinetics after single oral dose in BALB/c mice. It counts as in vivo. The method in brief: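 Male BALB/c mice (5-6 weeks, 25 ± 2 g) given a single oral dose of 25 mg/kg and killed at 5 min to 24 h. Plasma extracted with acetonitrile:methanol (1:1) and run on reverse-phase C18 HPLC at 28 °C. Mobile phase 0.1% TFA water/acetonitrile (40:60) at 1 ml/min, fluorescence detection (ex 350 nm, em 497 nm). Quantified from peak-area standard curve; PK parameters by standard methods.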

The test system of data set [6] is STZ-induced diabetic mouse model. The data set is described as follows: STZ-induced diabetic mouse model. The format is in vivo, BALB/c mice. The method in brief: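 Male BALB/c mice, 6-7 weeks old, acclimated 1 week, on chow. STZ 65 mg/kg in citrate buffer pH 4.0 given IP for 5 days after overnight fast. Test compound 25 mg/kg oral in CMC for 18 days, starting 3 days before or 1 day after STZ. Controls received 0.25% CMC with or without STZ. Tail-vein glucose taken on alternate days, body weight on random days. Pancreas sections stained for insulin/Ki67 and insulin/TUNEL; n ≥ 5/group.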

The subject of data set [7] is TXNIP promoter. As to the kind of experiment: TXNIP promoter-luciferase activity assay in INS-1 cells. The format is cell-based, rat. The conditions noted are these: PK2 50 μM, 45 min, INS-1 cells transfected with TXNIP promoter-luciferase construct.
A short description of data set [8]: Safety observation in BALB/c mice over 30 days of treatment. The format is in vivo. To be noted: 25 mg/kg.
Data set [9] deals with T1, hGLP1R. The data set is described as follows: cAMP Glo assay in hGLP1R-transfected 293A cells. It counts as cell-based. The procedure, abridged: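 293A cells transiently lipofected with hGLP1R at 70% confluency. Seeded 4 h later at 5×10^4 cells/well and left overnight. Treated 4 h with DMSO or test compound at 0.5, 10, 20, 100, 200, 300, 500, 1000 and 2000 nM. Cells lysed and cAMP read by cAMP-Glo luminescence. EC50 from curve fitting; n = 3/group.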

For data set [10], the system named is TXNIP. The data set is described as follows: TXNIP protein expression, Western blot in INS-1 cells. The conditions noted are these: PK2 30 min. It counts as cell-based, rat. The method in brief: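 INS-1 cells treated with test compound or DMSO vehicle for 30 min. Lysed in RIPA buffer with protease and phosphatase inhibitors, protein measured by BCA, and reduced at 95 °C for 5 min. Run on 4-10% SDS-PAGE and blotted to PVDF. Blocked in 5% BSA or milk, then probed with anti-TXNIP and HRP-conjugated secondary in TBST with 5% BSA.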
In general terms: In western blotting, separated proteins are transferred to a membrane and probed.

The subject of data set [11] is PKA. As to the kind of experiment: PKA activity ELISA in hGLP1R transfected 293A cells. The format is cell-based, human. The conditions noted are these: PK2 50 μM, 45 min, vs DMSO. The procedure, abridged:
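293A cells lipofected with hGLP1R-spark-GFP. After 48 h, seeded at 1.0×10^4 cells/well. Next day treated with test compound (50 μM) or DMSO for 45 min in serum-free medium. PKA activity read by an ELISA on immobilized PKA substrate, per the kit protocol.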

Data set [12] concerns CREB phosphorylation at Ser133. The data set is described as follows: CREB phosphorylation, Western blot in HepG2 cells. It counts as cell-based, human. To be noted: PK2 50 μM, 1 hr, serum-starved HepG2 cells, vs DMSO.
The mark [13] stands for this setting: BALB/c mice, oral, single dose 25 mg/kg, plasma.
Where [14] appears, read: male, BALB/c, mouse, plasma, po, 25 mg/kg.

T1 sequence (P43220 24-463): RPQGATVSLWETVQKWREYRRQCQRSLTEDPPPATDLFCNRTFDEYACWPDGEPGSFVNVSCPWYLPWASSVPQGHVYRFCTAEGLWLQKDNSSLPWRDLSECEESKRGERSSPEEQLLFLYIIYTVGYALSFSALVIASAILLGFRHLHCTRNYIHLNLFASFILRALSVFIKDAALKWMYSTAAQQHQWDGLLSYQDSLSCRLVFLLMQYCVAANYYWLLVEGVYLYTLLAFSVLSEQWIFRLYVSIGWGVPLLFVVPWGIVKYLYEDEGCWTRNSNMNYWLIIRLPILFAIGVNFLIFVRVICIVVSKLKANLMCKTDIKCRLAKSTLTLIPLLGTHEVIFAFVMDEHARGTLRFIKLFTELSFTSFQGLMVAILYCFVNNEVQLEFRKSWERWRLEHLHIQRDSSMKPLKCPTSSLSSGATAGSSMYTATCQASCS

As to “6-((1-(4-methoxybenzyl)-1H-1,2,3-triazol-4-yl)methyl)-6H-indolo[2,3-b]quinoxaline [PK4]”, the GLP1R internalization entry in data set [1] is “rapidly internalized GLP1R receptors”.
As a reminder, the solubility is the concentration that dissolves in the medium under given conditions. The low end stands for a poorly soluble substance, the high end for a readily soluble substance. By AUC(0-t) is commonly meant exposure summed from dosing to a finite time, without extrapolation to infinity. Low readings indicate less exposure, high ones more exposure. One may read the Cmax as the highest concentration seen after dosing. A word on the Tmax: it is the time from dosing to the highest level. Usually half-life stands for the time needed for the level to fall by half in the phase considered. A high value points to slow loss. Broadly, the EC50 is the concentration at which the effect is half-maximal. As to `O=[N+]([O-])c1ccc(Cn2cc(Cn3c4ccccc4c4nc5ccccc5nc43)nn2)cc1` [PK2, 6-((1-(4-nitrobenzyl)-1H-1,2,3-triazol-4-yl)methyl)-6H-indolo[2,3-b]quinoxaline], in data set [2], the “Tissue distribution: brain” value is on record as “A small amount of PK2 was detectable”; the “Tissue distribution: heart, lungs, and spleen” value is on record as “no traces”; the “Tissue distribution: liver, kidney, and pancreas” value is “distributed highly”. Also, the solubility in [3] turned out to be 10000 µg/mL (≈ 23 mM). Also, the “Increase in insulin secretion” value in data set [4] came out at 1.45 fold. Besides, in [5] (BALB/c mice, oral, single dose 25 mg/kg), the “Plasma clearance (CL)” value was determined as 7.79 L/h. For the same compound, in data set [5] (setting [13]), the “AUMC (0-t)” value is given as 13,601.58 ng h/ml, the Area of last worked out at 320.1451 ng·h/mL, the “Cl (Clearance)” value was 7.7875 L/h and the “K (Eliminatory rate constant)” value is 0.2003 h⁻¹. In addition, in data set [5] (BALB/c mice, oral, single dose 25 mg/kg, plasma, 25 mg/kg), the “VD (Apparent volume of distribution)” value was 38.88 L and 38.882 L. Also, in [5] (setting [14]), the AUC(0-t) is 3210 ng·h/mL, the concentration peaked (Cmax) at 787 ng/mL and the Tmax was determined as 1 h. In [5] (male, BALB/c, mouse, plasma, po, 25 mg/kg, t1/2 (Elimination half life), BALB/c mice, single dose 25 mg/kg), this compound had a half-life of 4.8 h. The “Recovery of serum insulin levels” value in data set [6] (PK2-treated groups, 25 mg/kg oral, end of study, vs STZ group) is given as “up to 6 fold”. Further, the “Enhancement of β-cell proliferation (Ki67)” value in data set [6] (PK2 groups, Ki67 in insulin-positive islet cells) came to 1.7 fold. The Pancreas weight result in data set [6] (PK2 groups, at termination of the study) was “protection in pancreas weight”. Besides, in data set [6] (STZ mice, PK2 25 mg/kg oral, compared to STZ only), the Body weight result was “increased body weight”. For the same compound, the “Reduction of number of TUNEL-positive cells in pancreatic islets” value in data set [6] (both PK2 groups compared to STZ group) worked out at 3 fold. Moreover, the “Preservation of β-cell mass” value in data set [6] (pre-PK2 and post-PK2 groups compared to STZ, insulin immunohistochemistry) is reported as 4 fold. Besides, the “Islets area (H&E)” value in data set [6] (pre-PK2 and post-PK2 groups vs STZ group) is recorded as “significantly bigger islets area”. Besides, the “Reduction of plasma glucose levels” value in data set [6] (pre-PK2 and post-PK2 groups, 25 mg/kg oral, compared to STZ only) was 1.4 fold. In data set [7], the TXNIP promoter activity result is on record as “attenuates TXNIP promoter activity”. Further, the “Abnormal behavior or acute toxicity” value in data set [8] is reported as “no abnormal behavior or acute toxicity was observed”. In data set [9], the 50% effective concentration (EC50) was found to be 43.7 nM. The TXNIP protein expression entry in [10] was “downregulates TXNIP”. Also, the “Increment in PKA activity” value in [11] turned out to be 1.6 fold. For the same compound, the GLP1R internalization entry in data set [1] is “rapidly internalized GLP1R receptors”. Further, in [12], the “Increase in CREB phosphorylation at Ser133” value amounted to 1.7 fold.
In the case of `Cc1ccc(Cn2cc(Cn3c4ccccc4c4nc5ccccc5nc43)nn2)cc1` [PK3, 6-((1-(4-methylbenzyl)-1H-1,2,3-triazol-4-yl)methyl)-6H-indolo[2,3-b]quinoxaline], the GLP1R internalization entry in data set [1] is “rapidly internalized GLP1R receptors”.
Take “Exendin (9–39) [Ex-9, reference compound]”: the “Effect of antagonist on PK2-mediated GLP1R internalization” value in [1] (Ex-9 300 nM for 15 min, then PK2 50 μM for 1 h, HepG2 cells) is on record as “blocking PK2-mediated GLP1R internalization”.
